Article PMC6175223 (Journal of Clinical Pharmacology, 2018)
Where two headings read alike, the source gives them in different places. One block for each compound: values may come before it.

Experiments:
[1] = Study A: caffeine clearance in smokers and nonsmokers; type: in vivo, human; details: for Caffeine plasma clearance CL/F: 200 mg oral caffeine, geometric mean
How it was run: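 A 200 mg oral caffeine capsule was given on day 6 after an overnight fast of ≥10 h, with a methylxanthine-free diet for ≥1 week before and during the study. Plasma caffeine and paraxanthine were sampled predose and at 0.5–12 h. LC-MS/MS, LLOQ 20 ng/mL. Noncompartmental CL/F. ANOVA on ln-transformed data with cohort as fixed effect; smoker/nonsmoker geometric means.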

[2] = Study A safety assessment; type: in vivo, human
How it was run: (§1)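 Safety was monitored by adverse-event reporting, physical examination, vital signs, 12-lead ECG and clinical laboratory tests. Concomitant medications and AEs were recorded from signing of the consent form until a follow-up safety telephone call. SAEs made known within 28 days after the last investigational dose were also recorded, as were later SAEs suspected to be related.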

[3] = healthy adult men; cited from earlier work
CYP1A2 = details: in vitro; earlier data, no reference given; cited from earlier work
CYP2D6 = details: in vitro; earlier data, no reference given; cited from earlier work
CYP2C19 = details: in vitro; earlier data, no reference given; cited from earlier work
[4] = cited from earlier work
Study B = type: in vivo, human; details: for AUC(0-inf) / Cmax / Vd/F / half-life / Tmax: male, human, plasma; for Cmax / Vd/F / half-life / CL/F: geometric mean (geometric CV%); for Vd/F: Vz/F; for Tmax: median (minimum, maximum)
[5] = cited from earlier work; remark: listed apart in the source
Study A = type: in vivo, human; details: for Cmax / Vd/F / half-life / Tmax: male, human, plasma, oral, 4 mg; for Cmax / Vd/F / half-life / CL/F: geometric mean (geometric CV%); for Vd/F: Vz/F; for Tmax: median (minimum, maximum)
CYP3A4 = details: in vitro; earlier data, no reference given; cited from earlier work
[6] = Study B safety assessment; type: in vivo, human
How it was run: as §1

[7] = multiple dose, 0.5- to 2-mg dose range
[8] = oral, 4 mg, pomalidomide 4 mg administered alone
[9] = oral, 4 mg, pomalidomide 4 mg administered with fluvoxamine
[10] = with fluvoxamine compared with alone
[11] = smokers compared with nonsmokers

Caffeine plasma clearance CL/F ([1]; nonsmokers (cohort B)): 5.3 L/h
Caffeine plasma clearance CL/F ([1]; smokers (cohort A)): 9.9 L/h
Caffeine clearance, fold higher in smokers than in nonsmokers ([1]; smokers versus nonsmokers): approximately 2 fold
SMILES: Cn1c(=O)c2c(ncn2C)n(C)c1=O [caffeine]

SMILES: Nc1cccc2c1C(=O)N(C1CCC(=O)NC1=O)C2=O (stereo not shown) [pomalidomide]
Correlation between caffeine clearance and pomalidomide clearance ([1]; in vivo, study A): good correlation
Difference in incidence of TEAEs between smokers and nonsmokers ([2]; only TEAEs that occurred after pomalidomide dosing): no difference
Safety and tolerability ([2]; single oral dose of 4 mg in healthy male smokers and nonsmokers ≥ 40 to ≤ 80 years old): safe and well tolerated
Deaths ([2]; study A): no deaths
Number of TEAEs suspected of being related to the study drug ([2]; study A): 22
SAEs or severe TEAEs ([2]; study A): No subject experienced an SAE or severe TEAE
Number of TEAEs reported ([2]; study A overall): 37
Subjects reporting TEAEs suspected of being related to the study drug ([2]; study A, 12 subjects): 21.8%
Number of TEAEs of moderate severity ([2]; study A, all presyncope, not considered related to the study drug): 3
Fraction of the dose excreted in urine as unchanged drug [3]: < 5.0 % of the administered dose
Renal excretion of pomalidomide-related material [3]: ~73.0 % of the administered dose
Metabolism by CYP enzyme (CYP1A2): capable of metabolizing pomalidomide
Metabolism by CYP enzyme (CYP2D6): to a minor extent
Metabolism by CYP enzyme (CYP2C19): to a minor extent
mean apparent terminal half-life (t1/2) [4]: approximately 7.5 hours
Accumulation (AUC and Cmax) [4, 7]: less than 14.0%
Time to steady state [4, 7]: ≤ 3 days
Dose proportionality of systemic exposure (AUC) ([4]; single dose up to 50 mg): approximately dose‐proportional
AUC(0-inf) (Study B; oral): 1190 ng·h/mL
AUC(0-inf) (Study B; oral, 4 mg): 526 ng·h/mL
Cmax (Study B; [8]): 49.2 ng/mL
Cmax (Study B; [9]): 59.5 ng/mL
Vd/F (Study B; [8]): 65.4 L
Vd/F (Study B; [9]): 64 L
half-life (Study B; oral, 4 mg, t1/2, pomalidomide 4 mg administered alone): 6 h
half-life (Study B; oral, 4 mg, t1/2, pomalidomide 4 mg administered with fluvoxamine): 13.1 h
Tmax (Study B; [8]): 3 h
Tmax (Study B; [9]): 4.5 h
AUC(0-inf) (Study B; po, 4 mg): 526 ng·h/mL
CL/F (Study B; pomalidomide 4 mg administered alone): 7.6 L/h
CL/F (Study B; pomalidomide 4 mg administered with fluvoxamine): 3.4 L/h
Increase of AUC0-inf (Study B; [10]): 125.1%
Increase of Cmax (Study B; [10]): 23.7%
Ratio (%) of geometric means, AUC0-inf (Study B; with fluvoxamine versus alone): 225.1%
Ratio (%) of geometric means, Cmax (Study B; with fluvoxamine versus alone): 123.7%
Change in pomalidomide exposure (in words) ([5]; coadministration of ketoconazole): mild increase in pomalidomide exposure that was not considered clinically relevant
Change in mean pomalidomide exposure (in words) ([5]; concomitant fluvoxamine and ketoconazole, healthy men): approximately doubled
t1/2 ([5]; prior drug interaction study): 6.1 h
Increase of total drug exposure ([5]; single 4-mg dose with CYP3A inhibitor ketoconazole versus alone): 18.8%
Increase of total drug exposure ([5]; single 4-mg dose with ketoconazole + fluvoxamine versus alone): 145.7%
Cmax (Study A; nonsmokers): 56.3 ng/mL
Cmax (Study A; smokers): 64.4 ng/mL
Vd/F (Study A; nonsmokers): 65.8 L
Vd/F (Study A; smokers): 59.7 L
half-life (Study A; t1/2, nonsmokers): 7.8 h
half-life (Study A; t1/2, smokers): 4.8 h
Tmax (Study A; nonsmokers): 3 h
Tmax (Study A; smokers): 1.8 h
CL/F (Study A; nonsmokers): 5.8 L/h
CL/F (Study A; nonsmokers, listed as Pomalidomide): 5.8 (19.6) L/h
Decrease of AUC0-inf (lower in smokers) (Study A; [11]): 32.3%
Increase of Cmax (higher in smokers) (Study A; [11]): 14.4%
Ratio (%) of geometric means, AUC0-inf (Study A; smokers/nonsmokers): 67.7%
Ratio (%) of geometric means, Cmax (Study A; smokers/nonsmokers): 114.4%
CL/F (Study A; smokers): 8.6 L/h
CL/F (Study A; smokers, listed as Pomalidomide): 8.6 (32.5) L/h
Metabolism by CYP enzyme (CYP3A4): capable of metabolizing pomalidomide
Safety and tolerability ([6]; single oral 4 mg pomalidomide coadministered with multiple oral 50-mg doses of fluvoxamine, healthy male subjects): safe and well tolerated
Deaths, SAEs, or TEAEs leading to discontinuation ([6]; study B): No deaths, SAEs, or TEAEs leading to discontinuation were reported
TEAEs related to the study drug ([6]; study B): No subject reported at least 1 TEAE related to the study drug
Subjects reporting TEAEs ([6]; study B overall, 1 of 15 subjects): 6.7%
